The list is not random: actives were taken first. Their share in the collection is about 2.2%.
NR2E3 ag-1 = agonists of human nuclear receptor NR2E3 | actives 0.12% (n = 320,000) | Q9Y5X4 | inhibition of corepressor binding, % at 4.78 µM | GST-NR2E3/biotin-RetCOR TR-FRET, 1536-well;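 active means percent inhibition above the cutoff of mean plus 3 SD of all tested compounds, set per screening campaign, cut at about 20% in these data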
Target sequence (Q9Y5X4 whole entry, looked up): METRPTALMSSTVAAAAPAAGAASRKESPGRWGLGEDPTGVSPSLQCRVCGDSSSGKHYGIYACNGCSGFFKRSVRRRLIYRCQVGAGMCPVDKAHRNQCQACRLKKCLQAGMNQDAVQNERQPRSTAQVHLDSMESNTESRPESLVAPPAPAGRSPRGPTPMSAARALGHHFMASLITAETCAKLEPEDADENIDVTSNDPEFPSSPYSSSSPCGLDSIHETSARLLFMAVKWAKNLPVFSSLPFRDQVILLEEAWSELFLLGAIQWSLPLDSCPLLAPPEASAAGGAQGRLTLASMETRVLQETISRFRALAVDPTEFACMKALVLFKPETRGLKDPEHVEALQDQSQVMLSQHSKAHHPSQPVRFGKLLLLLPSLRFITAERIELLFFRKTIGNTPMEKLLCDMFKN
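Material: NR2E3–RetCOR corepressor complex / Incubation: Compound–protein incubation for 5 h at 4 °C / Dosing: compound at 4.8 µM, single dose / Detection: time-resolved FRET / Benchmarks: high control biotin, low control 0.6% DMSO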
697 NFkB inh = inhibitors of the PMA/ionomycin-induced NF-kB reporter in 697 B cells | 697 B-cell NF-kB luciferase reporter, 16 h | inhibition, % at 4 µM | actives 0.33% (n = 330,000); in the data active means inhibition above about 35%
miR-122 sensor = inhibitors of miR-122 in Huh7 cells | actives 0.3% (n = 340,000) | activation (reporter increase), % at 12.5 µM | AID 602342 | Huh7 miR-122 Renilla luciferase sensor, 48 h; neutral wells = 0, positive control = 100;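 active means mean replicate activation score at least 90 and every replicate individually at or above 90; inconclusive means only one of the two criteria met; inactive means neither criterion met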;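 further: higher luciferase means less miR-122 activity so hits act as miR-122 inhibitors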
Jurkat NFkB inh = lowers PMA/ionomycin-induced NF-kB signal in Jurkat cells; PMA/ionomycin-induced NF-kB luciferase reporter, luminescence; inhibition, % at 4 µM; actives 0.53% (n = 330,000); in the data active means inhibition above about 50%
FGF22 binding-1 = FGF22 (human) thermal shift binding; activity (Tm shift, normalised), % at 9.99 µM; Q9HCT0; recombinant FGF22 thermal shift, SYPRO orange fluorescence; percent of sucrose octasulfate shift, DMSO zero; actives 1.5% (n = 340,000);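 active means mean Tm shift, scaled 0 neutral to 100 positive control, at about 1.3% or above, every replicate too, limit read from the data; inconclusive means no clear call, values can overlap the other calls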
Target sequence (Q9HCT0 whole entry, looked up): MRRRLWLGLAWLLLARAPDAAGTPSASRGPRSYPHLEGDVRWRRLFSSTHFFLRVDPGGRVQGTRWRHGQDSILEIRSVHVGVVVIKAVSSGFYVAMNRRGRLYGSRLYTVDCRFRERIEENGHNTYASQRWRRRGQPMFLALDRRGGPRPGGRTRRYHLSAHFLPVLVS
NR2E3 ag-2 = agonists of human NR2E3 nuclear receptor; AID 602229; CHO-S Gal4-NCOR/VP16-NR2E3 two-hybrid, luciferase; Q9Y5X4; actives 0.35% (n = 360,000); inhibition of corepressor binding, % at 3.98 µM;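 active means inhibition above the mean of all tested compounds plus 3 SD, cut at about 70% in these data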;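 further: higher means lower luciferase signal from less NR2E3 corepressor binding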
Jurkat NFkB conf = inhibitors of the PMA/ionomycin-induced NF-kB reporter in Jurkat cells, retest | actives 27% (n = 2,700) | Jurkat NF-kB luciferase, 16 h | shares compounds with Jurkat NFkB inh | AID 435020 | inhibition, % at 4 µM;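 active means inhibition reaching about 45% at 4 µM in either replicate, limit read from the data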
697 NFkB conf = lowers PMA/ionomycin-induced NF-kB signal in 697 B cells | shares compounds with 697 NFkB inh | 697 B-cell NF-kB luciferase, 16 h | inhibition, % at 4 µM | actives 35% (n = 2,000); in the data active means inhibition mostly above about 28%, no sharp cut-off; inactive means mostly below about 22%
NR2E3 ag confirm = NR2E3 agonism confirmed in two-hybrid assay; inhibition, % at 3.98 µM; shares compounds with NR2E3 ag-2; actives 51% (n = 2,300); CHO-S mammalian two-hybrid NR2E3-NCOR, luciferase luminescence; AID 624378;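 active means average inhibition above a cutoff equal to the mean inhibition of all tested compounds plus one SD, cut at about 70% in these data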
GAL4-VP16 luc = reduces GAL4-VP16 reporter signal in NR2E3 counterscreen | shares compounds with NR2E3 ag-2 | CHO-S GAL4-VP16 luciferase reporter, luminescence | inhibition, % at 3.98 µM | actives 29% (n = 2,300) | AID 624379;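 active means mean inhibition above a cutoff equal to the average over all tested compounds plus one standard deviation, cut at about 70% in these data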;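 further: luciferase from a UAS reporter driven by GAL4-VP16 transactivation; higher means less reporter light so more repression of VP16 activity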
miR-27b qPCR = selectivity of miR-122 inhibitors: effect on miR-27b in Huh7. 35 tested, under 10 active. relative miR-27b level (unnormalised ratio), ratio at 35 µM. shares compounds with miR-122 sensor. Huh7 miR-27b levels, qRT-PCR, 48 h;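 active means compounds lowering miR-27b whose fitted half-maximal dose is at most twice their top tested dose; inconclusive means flat curve with moderate drop, or poor fit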
FGF22 binding-2 = binds human FGF22 shifting its melting temperature; shares compounds with FGF22 binding-1; recombinant FGF22 thermal shift, SYPRO orange fluorescence; thermal shift activity, °C (ΔTm) at 38 µM; actives 2% (n = 1,000); AID 720646;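 active means fitted rise in melting shift crosses a set limit at or below the top valid dose tested; inconclusive means flat fit at mid-level activity, or a poor quality fit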
FGF22 TSA = FGF22 (human) binding by thermal shift; shares compounds with FGF22 binding-1; Thermal shift assay, SYPRO orange, melting temperature shift; Tm shift (activity), % at 38 µM; 50 tested, under 10 active;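 active means compounds whose fitted dose curve of melting temperature shift rises past a set threshold within the tested doses; inconclusive means flat curve at moderate activity, or poor curve fit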
TSA no protein = shows thermal shift signal without protein, FGF22 counter-screen | AC50, µM (doses to about 38 µM) | AID 743019 | actives 2% (n = 1,000) | compound-only SYPRO orange thermal shift counter-screen, no protein | shares compounds with FGF22 binding-1;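 active means rising signal whose fitted curve reaches the 0.54 level within the top valid dose, showing a melting point, actives reach about 13 µM in these data; inactive means the rest, including activity in the opposite direction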; further: value is where the raw curve crosses a fixed level and not half-maximal
Hits are given with their value; 0 = inactive; ? = inconclusive; - = not tested or not shown.

SMILES	NR2E3 ag-1	697 NFkB inh	miR-122 sensor	Jurkat NFkB inh	FGF22 binding-1	NR2E3 ag-2	Jurkat NFkB conf	697 NFkB conf	others
O=C(CCl)N=c1sccn1Cc1ccccc1Cl	0	104	-	91	0	0	71	94
CN(C)c1ccc(/C=C/c2ccc3ccccc3[n+]2C)cc1	0	0	0	93	-	0	66	-	NR2E3 ag confirm=87;GAL4-VP16 luc=0
CCCOc1ccc(C(=O)Nc2ccc(N(C)C)cc2)cc1	0	0	0	0	-	0	-	-
COc1ccccc1CNc1nc(Nc2ccccc2OC)c2sccc2n1	-	-	0	-	-	0	-	-	NR2E3 ag confirm=0;GAL4-VP16 luc=0
O=C(Nc1ccc(Cl)cc1)N1C[C@@H]2[C@H](c3ccccc31)[C@@H](CO)N2CC1CCCC1	-	-	0	-	0	-	-	-
CCOc1ccccc1CNS(=O)(=O)c1ccc(-c2cnc(C3CC3)o2)cc1	0	0	-	57.5	0	84.9	55.0	-	NR2E3 ag confirm=0;GAL4-VP16 luc=0
C[C@@H]1CN([C@H](C)CO)C(=O)c2cccc(NS(=O)(=O)c3cn(C)cn3)c2O[C@@H]1CN(C)CC1CC1	-	-	0	-	0	-	-	-
Cc1ccc(S(=O)(=O)Nc2ccc3c4c(cccc24)CC3)c(C)c1	0	0	198.4	50.1	-	0	0	-	miR-27b qPCR=0
COc1ccccc1NC(=S)NC12CN3CN(CN(C3)C1)C2	0	0	0	0	-	0	-	-
Cc1cccc(C)c1NS(=O)(=O)c1ccc(-c2cnc(C3CC3)o2)cc1	0	0	0	59.0	0	70.2	64.5	-	NR2E3 ag confirm=0;GAL4-VP16 luc=0
CCN1/C(=C/C=C/c2oc3ccc(-c4ccccc4)cc3[n+]2CC)Oc2ccc(-c3ccccc3)cc21	0	48	0	98	0	80	0	0	NR2E3 ag confirm=100;GAL4-VP16 luc=93
Cc1cc(NC(=O)CSc2nc3c(sc4ccccc43)c(=O)n2CCCN2CCOCC2)n[nH]1	0	37.7	178.3	59.1	-	72.3	59.2	0	NR2E3 ag confirm=96.2;GAL4-VP16 luc=0
COc1ccc2c3c([nH]c2c1)[C@H](CO)N(C(C)=O)CC31CCN(C(=O)c2cccc(F)c2)CC1	-	-	-	-	0	-	-	-
Cc1ccc(C(=O)Sc2cccccc2=O)cc1	0	0	-	90.3	0	101.1	0	-	NR2E3 ag confirm=0;GAL4-VP16 luc=0
O=C(/C=C/Nc1cccc([N+](=O)[O-])c1)c1cccs1	0	0	?	0	-	0	0	-
COc1ccc(N/C=C2\CCc3ccccc3C2=O)cc1	0	0	0	0	0	0	0	0
COc1ccc(/C=N\n2nnc3ccccc32)cc1	0	0	0	0	-	0	-	0
O=C(NCC(c1ccco1)N1CCCC1)c1ccc(Cl)c(S(=O)(=O)N2CCc3ccccc32)c1 (stereo not given)	0	0	0	0	0	0	-	-	NR2E3 ag confirm=0;GAL4-VP16 luc=0
COc1ccc(Cc2noc(CN3CCN(Cc4csc(C)n4)CC3)n2)cc1OC	0	0	-	0	-	0	-	-
CCOc1ccc2oc(C(=O)N3CCN(c4ccccn4)CC3)c(C)c2c1	-	0	-	0	0	0	-	-
C[C@H]1CN([C@@H](C)CO)C(=O)c2cc(C3=CCCC3)cnc2O[C@@H]1CN(C)C(=O)c1ccc2c(c1)OCO2	-	-	0	-	0	-	-	-
Cc1cc(C(=O)NC2CCCc3c2cnn3-c2ccc(C)c(C)c2)n(C)n1 (stereo not given)	0	49.4	0	62.2	0	111.2	79.7	102.2	NR2E3 ag confirm=98.3;GAL4-VP16 luc=88.4
CCOC(=O)c1nn(-c2ccc3c(c2)CCN3C(C)=O)cc1O	0	36	0	0	0	0	-	0
Cc1ccccc1C(=O)NC1CCN(CC(=O)Nc2ccc3c(c2)OCCO3)CC1	0	0	-	0	0	0	-	-
CC(C)C#Cc1cnc2c(c1)C(=O)N([C@@H](C)CO)C[C@H](C)[C@@H](CN(C)Cc1ccccc1)O2	-	-	0	-	0	-	-	-
SMILES	NR2E3 ag-1	697 NFkB inh	miR-122 sensor	Jurkat NFkB inh	FGF22 binding-1	NR2E3 ag-2	Jurkat NFkB conf	697 NFkB conf	others
O=C1c2cccc3cccc(c23)C(=O)N1CC1CCN(CC(O)COc2ccc3ccccc3c2)CC1 (stereo not given)	0	0	0	0	0	0	-	-	NR2E3 ag confirm=0;GAL4-VP16 luc=0
COc1ccc(C(=O)Nc2nnc(SCC(=O)Nc3ccc(NC(C)=O)cc3)s2)c(OC)c1	0	71	0	0	0	0	0	61
Cc1ccc(N/C=C/C(=O)c2cccs2)cc1C	0	0	0	0	0	0	0	0
COc1ccccc1-c1nnc(Nc2nc3c(OC)cccc3s2)o1	0	0	0	88	-	74	0	-	NR2E3 ag confirm=0;GAL4-VP16 luc=0
Cc1cccnc1Nc1nc(-c2ccccn2)cs1	0	0	0	81.0	-	77.2	0	0	NR2E3 ag confirm=99.8;GAL4-VP16 luc=0
CC(=O)N(C)C[C@H]1Oc2cc(C#CCC3CCCC3)ccc2S(=O)(=O)N([C@H](C)CO)C[C@@H]1C	-	-	0	-	0	-	-	-
CC(C)C(=O)Nc1ccc2c(c1)C(=O)N(C)[C@H]1CC[C@H](CC(=O)NCc3ccccc3F)O[C@H]1CO2	-	-	0	-	0	-	-	-
NS(=O)(=O)c1ccc(NC(=O)COC(=O)CCC2CCCC2)cc1	0	0	0	0	0	0	-	-
Cc1ccn(-c2ccc(NC(=O)c3cccs3)cc2)n1	0	0	0	0	1.8	0	0	-	FGF22 binding-2=0;FGF22 TSA=0;TSA no protein=0
Cc1cc(C2=NNC(=NC3CC3)SC2)c(C)n1-c1ccccc1F	0	39.2	-	78.8	0	94.2	74.4	48.0	NR2E3 ag confirm=89.2;GAL4-VP16 luc=90.7
Cc1cccc(CCNS(=O)(=O)c2ccc3c(c2)NC(=O)C(C)S3)c1 (stereo not given)	0	0	0	0	0	0	-	-	NR2E3 ag confirm=0;GAL4-VP16 luc=0
COc1ccccc1-[n+]1c(C)cc(/C=C2\Sc3ccccc3N2C)cc1C	0	0	0	93	0	92	0	-	NR2E3 ag confirm=97;GAL4-VP16 luc=83
O=C(C[C@H]1CC[C@@H](NC(=O)Nc2ccccc2)[C@@H](CO)O1)NCc1cccc(F)c1	-	-	-	-	0	-	-	-

Assay outcomes (PubChem)
